Test results reported in ChEMBL document CHEMBL1131208, “Substituted 2-iminopiperidines as inhibitors of human nitric oxide synthase isoforms” (J Med Chem, 1998).
pIC50: −log10 of the molar value.

Legend:
[1] = biological target: Nitric oxide synthase, inducible (Homo sapiens, UniProt P35228); experiment: Inhibition of human Inducible nitric oxide synthase
[2] = biological target: T1, Nitric oxide synthase 3 (Homo sapiens, UniProt P29474); experiment: inhibition of human endothelial constitutive Endothelial nitric oxide synthase (heNOS)
T1 sequence (P29474 whole entry): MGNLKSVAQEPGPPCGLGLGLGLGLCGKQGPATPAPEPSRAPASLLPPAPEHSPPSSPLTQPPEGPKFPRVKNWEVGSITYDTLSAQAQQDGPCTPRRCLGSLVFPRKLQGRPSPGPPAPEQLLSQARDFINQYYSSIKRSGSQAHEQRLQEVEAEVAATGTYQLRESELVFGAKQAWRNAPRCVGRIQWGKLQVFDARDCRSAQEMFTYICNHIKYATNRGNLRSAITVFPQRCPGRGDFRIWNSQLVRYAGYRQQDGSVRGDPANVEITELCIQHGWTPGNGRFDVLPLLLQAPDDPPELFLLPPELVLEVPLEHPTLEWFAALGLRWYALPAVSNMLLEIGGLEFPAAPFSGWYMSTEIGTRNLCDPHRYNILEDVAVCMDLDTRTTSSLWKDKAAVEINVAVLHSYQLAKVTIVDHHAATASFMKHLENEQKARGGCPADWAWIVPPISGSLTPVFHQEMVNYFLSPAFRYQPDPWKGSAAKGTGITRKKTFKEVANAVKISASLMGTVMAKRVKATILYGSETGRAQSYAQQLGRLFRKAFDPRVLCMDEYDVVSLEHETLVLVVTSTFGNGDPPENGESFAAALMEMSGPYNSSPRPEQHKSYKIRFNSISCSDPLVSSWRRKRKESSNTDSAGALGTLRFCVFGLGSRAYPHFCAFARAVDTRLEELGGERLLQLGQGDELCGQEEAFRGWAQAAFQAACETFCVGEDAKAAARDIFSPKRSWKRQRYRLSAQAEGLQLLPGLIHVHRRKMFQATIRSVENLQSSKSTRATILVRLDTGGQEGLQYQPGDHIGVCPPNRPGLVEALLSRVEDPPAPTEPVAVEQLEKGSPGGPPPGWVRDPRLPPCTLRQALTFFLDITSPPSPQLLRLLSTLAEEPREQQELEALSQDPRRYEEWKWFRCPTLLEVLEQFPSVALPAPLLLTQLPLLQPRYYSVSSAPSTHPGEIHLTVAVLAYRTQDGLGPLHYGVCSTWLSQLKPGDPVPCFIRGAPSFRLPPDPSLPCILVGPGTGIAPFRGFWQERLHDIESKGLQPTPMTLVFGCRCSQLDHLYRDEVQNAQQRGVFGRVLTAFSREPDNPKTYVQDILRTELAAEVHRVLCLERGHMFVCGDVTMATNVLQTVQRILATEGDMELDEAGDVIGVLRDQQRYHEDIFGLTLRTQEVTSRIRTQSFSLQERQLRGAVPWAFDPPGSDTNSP

[3] = biological target: Nitric oxide synthase 1 (Homo sapiens, UniProt P29475); experiment: Inhibition of human Neuronal nitric oxide synthase
Sequence of Nitric oxide synthase 1 (P29475 whole entry): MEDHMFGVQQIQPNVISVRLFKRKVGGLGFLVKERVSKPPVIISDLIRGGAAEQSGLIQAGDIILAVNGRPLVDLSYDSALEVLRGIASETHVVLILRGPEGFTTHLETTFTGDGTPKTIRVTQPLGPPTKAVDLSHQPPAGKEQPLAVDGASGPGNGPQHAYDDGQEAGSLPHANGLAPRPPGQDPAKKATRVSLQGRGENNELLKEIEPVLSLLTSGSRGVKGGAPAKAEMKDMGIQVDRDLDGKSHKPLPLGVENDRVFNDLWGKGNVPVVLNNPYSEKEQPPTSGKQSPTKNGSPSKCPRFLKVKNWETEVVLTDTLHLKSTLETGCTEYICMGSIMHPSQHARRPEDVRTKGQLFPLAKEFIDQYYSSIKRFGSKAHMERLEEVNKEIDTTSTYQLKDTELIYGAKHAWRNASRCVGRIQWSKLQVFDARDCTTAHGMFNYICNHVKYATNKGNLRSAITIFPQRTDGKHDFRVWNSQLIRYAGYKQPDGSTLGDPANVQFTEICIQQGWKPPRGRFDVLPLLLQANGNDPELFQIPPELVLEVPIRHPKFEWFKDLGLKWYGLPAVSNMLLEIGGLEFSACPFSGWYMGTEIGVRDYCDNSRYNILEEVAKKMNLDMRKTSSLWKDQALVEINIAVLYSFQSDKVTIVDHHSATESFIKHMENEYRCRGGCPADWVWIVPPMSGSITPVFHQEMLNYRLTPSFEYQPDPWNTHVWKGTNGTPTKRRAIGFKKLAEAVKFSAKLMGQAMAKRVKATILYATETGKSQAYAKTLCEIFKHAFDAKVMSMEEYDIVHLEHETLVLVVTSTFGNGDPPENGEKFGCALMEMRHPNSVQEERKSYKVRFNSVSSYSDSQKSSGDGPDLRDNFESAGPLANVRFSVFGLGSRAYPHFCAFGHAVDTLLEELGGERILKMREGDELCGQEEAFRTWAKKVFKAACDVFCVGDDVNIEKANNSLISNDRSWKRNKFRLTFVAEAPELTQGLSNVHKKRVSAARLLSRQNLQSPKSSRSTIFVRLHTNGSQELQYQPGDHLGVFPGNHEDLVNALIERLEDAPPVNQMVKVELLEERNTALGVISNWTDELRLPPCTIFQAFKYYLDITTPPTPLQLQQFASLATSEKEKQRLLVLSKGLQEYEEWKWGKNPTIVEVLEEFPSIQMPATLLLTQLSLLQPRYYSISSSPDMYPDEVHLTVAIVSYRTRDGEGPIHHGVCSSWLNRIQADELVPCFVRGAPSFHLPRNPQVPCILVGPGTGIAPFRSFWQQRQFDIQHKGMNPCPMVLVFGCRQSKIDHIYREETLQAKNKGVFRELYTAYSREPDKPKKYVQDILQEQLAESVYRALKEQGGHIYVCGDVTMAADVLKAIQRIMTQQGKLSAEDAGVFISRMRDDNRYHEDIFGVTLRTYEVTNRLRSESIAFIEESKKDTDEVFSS

[4] = biological target: Nitric oxide synthase (inducible and endothelial) (Homo sapiens) (UniProt P35228+P29474); experiment: Selectivity is the ratio between the IC50 values of heNOS and hiNOS; type: protein assay
Sequence of Nitric oxide synthase (inducible and endothelial) (Homo sapiens) (P35228 whole entry, looked up, one chain of several): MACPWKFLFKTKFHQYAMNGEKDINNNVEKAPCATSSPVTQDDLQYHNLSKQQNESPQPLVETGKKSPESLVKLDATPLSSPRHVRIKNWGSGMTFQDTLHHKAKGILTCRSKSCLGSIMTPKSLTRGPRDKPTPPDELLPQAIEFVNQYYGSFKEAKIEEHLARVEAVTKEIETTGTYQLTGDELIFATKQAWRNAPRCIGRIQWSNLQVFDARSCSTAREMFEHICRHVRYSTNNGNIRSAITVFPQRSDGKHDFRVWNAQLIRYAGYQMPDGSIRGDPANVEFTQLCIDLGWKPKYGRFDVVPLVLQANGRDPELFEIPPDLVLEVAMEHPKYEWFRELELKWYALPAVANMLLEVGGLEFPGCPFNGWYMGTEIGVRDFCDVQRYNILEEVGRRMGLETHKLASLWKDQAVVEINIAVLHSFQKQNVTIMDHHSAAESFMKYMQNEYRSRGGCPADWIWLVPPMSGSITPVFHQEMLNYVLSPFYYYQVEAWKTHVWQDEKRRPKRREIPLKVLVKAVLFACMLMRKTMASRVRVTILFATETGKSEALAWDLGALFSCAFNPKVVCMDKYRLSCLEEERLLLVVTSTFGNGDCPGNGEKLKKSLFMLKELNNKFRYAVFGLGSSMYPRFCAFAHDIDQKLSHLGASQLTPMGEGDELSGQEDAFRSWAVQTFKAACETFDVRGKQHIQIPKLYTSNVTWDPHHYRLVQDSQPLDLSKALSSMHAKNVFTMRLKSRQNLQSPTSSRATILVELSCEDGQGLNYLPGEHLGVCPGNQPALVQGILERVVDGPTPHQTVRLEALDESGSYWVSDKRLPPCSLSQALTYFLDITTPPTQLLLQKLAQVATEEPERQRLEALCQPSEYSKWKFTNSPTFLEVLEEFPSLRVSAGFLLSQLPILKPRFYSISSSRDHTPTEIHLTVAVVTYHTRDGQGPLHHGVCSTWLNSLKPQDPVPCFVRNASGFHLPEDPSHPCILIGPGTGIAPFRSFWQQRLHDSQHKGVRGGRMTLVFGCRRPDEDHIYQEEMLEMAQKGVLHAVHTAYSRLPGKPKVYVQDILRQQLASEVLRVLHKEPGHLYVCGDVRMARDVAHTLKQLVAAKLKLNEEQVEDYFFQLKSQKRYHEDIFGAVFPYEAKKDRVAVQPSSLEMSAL
Outline: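 Recombinant human iNOS/eNOS expressed in Sf9 cells (baculovirus), partially purified by DEAE-Sepharose. Eight inhibitor concentrations were tested with 30 μM final L-arginine containing [3H]arginine, in Tris pH 7.6 with BSA, DTT, CaCl2, FAD, tetrahydrobiopterin and NADPH, 15 min at 37 °C. eNOS also had 40 nM calmodulin. [3H]citrulline was separated on cation-exchange resin and counted. Assays were run at least in duplicate; IC50 was derived.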

[5] = tested on: Rattus norvegicus; experiment: Compound at an oral dose of 10 mg/Kg was tested in vivo for the inhibition of plasma nitrite levels in LPS-treated rats; type: functional
Outline: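 Male Lewis rats dosed orally 1 h before intraperitoneal LPS (10–12.5 mg/kg) to induce iNOS. Plasma nitrite/nitrate measured 5 h after LPS by fluorometric assay. Percent inhibition is relative to LPS-only versus saline controls; n = 6 animals/dose.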

Sequence of Nitric oxide synthase, inducible (P35228 whole entry): as the sequence (P35228 whole entry, looked up, one chain of several) above

Molecule `CN1CCCCC1=N` has a pIC50 [1] of less than 4.00, a pIC50 [2] of less than 4.00 and a pIC50 [3] of less than 4.00.

For `CC1CCC(N)=NC1` (stereo not given), the pIC50 [1] was 5.29 and the pIC50 [2] was 4.24.

`CC1CCCC(N)=N1` (stereo not given) was tested, and the Selectivity [4] was 1, the pIC50 [1] was 6.30 and the pIC50 [2] was 6.22. For the same molecule, the pIC50 [3] was 6.40.

In the case of `CC1(C)CCN=C(N)C1`, the Selectivity [4] was 1.6, the pIC50 [1] was 5.47 and the pIC50 [2] was 5.28. For the same molecule, the pIC50 [3] was 5.23.

For `CCCC1CCCC(N)=N1` (stereo not given), the Selectivity [4] was 11, the pIC50 [1] was 6.70 and the pIC50 [2] was 5.66. For the same molecule, the pIC50 [3] was 6.30.

In the case of `CCC1CCN=C(N)C1` (stereo not given), the Selectivity [4] was 5.

`CNC1=NCCCC1` was tested, and the pIC50 [1] was less than 4.00, the pIC50 [2] was less than 4.00 and the pIC50 [3] was less than 4.00.

`NC1=NC(Cc2ccccc2)CCC1` (stereo not given) showed a pIC50 [3] of 6.05.

`CC1CCN=C(N)C1` (stereo not given) was tested, and the inhibition in vivo at 10 mg/kg [5] was 87% and the pIC50 [1] was 7.00.

Work on `NC1=NCCC(C(F)(F)F)C1` (stereo not given) yielded an inhibition in vivo at 10 mg/kg [5] of 24%, a Selectivity [4] of 15 and a pIC50 [1] of 5.49. The pIC50 [2] was 4.33 and the pIC50 [3] was 5.48.

For `CC1CC(N)=NC(C)C1` (stereo not given), the inhibition in vivo at 10 mg/kg [5] was 98%, the Selectivity [4] was 4 and the pIC50 [1] was 7.10. The pIC50 [2] was 6.52 and the pIC50 [3] was 7.22.

`N=C1CCCCN1` gave an inhibition in vivo at 10 mg/kg [5] of 62% and a pIC50 [1] of 5.96.

For `CCC1CCNC(=N)C1` (stereo not given), the pIC50 [1] was 5.59, the pIC50 [2] was 4.89 and the pIC50 [3] was 5.80.

In the case of `NC1=NC(C2CCCCC2)CCC1` (stereo not given), the inhibition in vivo at 10 mg/kg [5] was 18%, the Selectivity [4] was 16 and the pIC50 [1] was 5.06. For the same molecule, the pIC50 [2] was 3.85 and the pIC50 [3] was 5.28.

In the case of `NC1=Nc2ccccc2CC1`, the Selectivity [4] was 2, the pIC50 [1] was 4.00 and the pIC50 [2] was 3.66. For the same molecule, the pIC50 [3] was 4.55.

`NC1=NC(CC2CCCCC2)CCC1` (stereo not given) showed a Selectivity [4] of 64.

`CCCC1CCN=C(N)C1` (stereo not given) gave a pIC50 [1] of less than 4.00, a pIC50 [2] of less than 4.00 and a pIC50 [3] of less than 4.00.

Work on `NC1=NC(C(F)(F)F)CCC1` (stereo not given) yielded a Selectivity [4] of 4, a pIC50 [1] of 6.30 and a pIC50 [2] of 5.70. It also gave a pIC50 [3] of 6.30.

With `CC1CCCN=C1N` (stereo not given) the Selectivity [4] was 0.5, the pIC50 [1] was 5.22 and the pIC50 [2] was 5.52. The pIC50 [3] was 6.15.
